Laboratory results published in PMC3515069 (Toxicology, 2012).
“Also recorded” adds a separate entry of the source. Read-outs that look alike come from different tables or passages of the source. Blank lines part the entries; values can stand above or below the compound they belong to.

What was measured:
AhR [1] = molecular target: T1, AhR (Homo sapiens, UniProt P35869); test: AhR antagonist luciferase assay; assay type: cell-based; details: human HG2L6.1c3 cells, 10 μM with 10 nM TCDD
T1 sequence (P35869 11-848): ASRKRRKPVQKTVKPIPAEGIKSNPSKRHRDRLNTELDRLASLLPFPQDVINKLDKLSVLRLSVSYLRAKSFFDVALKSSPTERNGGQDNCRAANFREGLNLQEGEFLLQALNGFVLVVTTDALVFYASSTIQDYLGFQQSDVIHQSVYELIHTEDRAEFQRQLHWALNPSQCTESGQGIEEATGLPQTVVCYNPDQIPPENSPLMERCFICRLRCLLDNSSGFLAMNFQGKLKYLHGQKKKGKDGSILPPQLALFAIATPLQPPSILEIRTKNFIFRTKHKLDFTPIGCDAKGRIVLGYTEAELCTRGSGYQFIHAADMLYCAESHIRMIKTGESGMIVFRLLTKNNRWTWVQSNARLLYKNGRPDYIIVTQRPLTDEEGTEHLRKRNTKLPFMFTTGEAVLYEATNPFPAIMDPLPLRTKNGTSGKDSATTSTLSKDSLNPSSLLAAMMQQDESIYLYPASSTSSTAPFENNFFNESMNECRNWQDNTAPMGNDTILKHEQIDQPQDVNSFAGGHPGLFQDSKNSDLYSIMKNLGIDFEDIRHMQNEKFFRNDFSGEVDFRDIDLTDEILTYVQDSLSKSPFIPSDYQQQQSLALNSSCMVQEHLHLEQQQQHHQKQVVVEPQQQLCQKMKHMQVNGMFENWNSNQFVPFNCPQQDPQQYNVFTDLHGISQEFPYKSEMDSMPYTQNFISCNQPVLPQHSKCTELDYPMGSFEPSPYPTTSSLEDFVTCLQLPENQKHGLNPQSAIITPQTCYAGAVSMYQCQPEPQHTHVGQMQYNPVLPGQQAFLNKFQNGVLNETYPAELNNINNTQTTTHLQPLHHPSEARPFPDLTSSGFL

AhR [2] = molecular target: T2, AhR (Rattus norvegicus, UniProt P41738); details: rat H4IIE cells; ref Van der Heiden et al., 2007; cited from earlier work
T2 sequence (P41738 10-853): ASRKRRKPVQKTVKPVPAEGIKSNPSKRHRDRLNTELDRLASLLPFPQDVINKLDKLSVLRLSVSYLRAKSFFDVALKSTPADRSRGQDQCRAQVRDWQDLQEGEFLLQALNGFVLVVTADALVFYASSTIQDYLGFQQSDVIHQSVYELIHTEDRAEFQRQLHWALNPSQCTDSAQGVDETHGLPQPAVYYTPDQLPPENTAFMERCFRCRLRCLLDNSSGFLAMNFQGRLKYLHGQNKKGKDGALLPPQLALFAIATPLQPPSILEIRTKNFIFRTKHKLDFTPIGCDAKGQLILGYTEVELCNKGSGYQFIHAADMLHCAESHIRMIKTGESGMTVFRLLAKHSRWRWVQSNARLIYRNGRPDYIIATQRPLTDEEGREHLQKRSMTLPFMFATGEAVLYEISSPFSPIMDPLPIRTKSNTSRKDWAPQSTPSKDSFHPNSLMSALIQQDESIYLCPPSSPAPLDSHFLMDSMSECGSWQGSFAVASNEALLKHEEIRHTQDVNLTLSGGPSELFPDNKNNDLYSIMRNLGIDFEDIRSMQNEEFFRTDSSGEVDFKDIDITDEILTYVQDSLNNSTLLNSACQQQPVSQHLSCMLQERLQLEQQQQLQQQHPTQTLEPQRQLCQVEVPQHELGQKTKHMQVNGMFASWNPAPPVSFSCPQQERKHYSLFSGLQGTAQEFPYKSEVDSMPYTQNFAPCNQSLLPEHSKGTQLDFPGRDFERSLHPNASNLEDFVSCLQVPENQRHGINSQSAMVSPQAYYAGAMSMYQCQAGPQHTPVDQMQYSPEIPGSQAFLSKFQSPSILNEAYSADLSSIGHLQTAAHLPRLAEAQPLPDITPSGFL

AhR [3] = molecular target: T1, AhR; details: human cells; ref Van der Heiden et al., 2007; cited from earlier work
AhR [4] = details: ref Medjakovic and Jungbauer, 2008; cited from earlier work
AhR [5] = molecular target: T2, AhR; test: CYP1A1 mRNA induction by qRT-PCR, rat H4IIE cells; details: for concentration inducing ~20% of the maximal response of 10 nM TCDD: rat H4IIE cells, CYP1A1 mRNA
AhR [6] = molecular target: T1, AhR; test: CYP1A1 mRNA induction by qRT-PCR, human MCF-7 cells; details: for concentration inducing ~20% of the maximal response of 10 nM TCDD: concentrations up to 100 μM
AhR [7] = molecular target: T1, AhR; details: MCF-7 cells, EROD analysis; ref Ciolino et al. (1999); cited from earlier work
AhR [8] = details: ref Ciolino and Yeh, 1999; cited from earlier work
AhR [9] = molecular target: T1, AhR; assay type: cell-based; details: human MCF-7 cells; for antagonistic effect (in words): 100 μM Chr-13 or 10 μM Chr-19 with TCDD
AhR [10] = molecular target: AhR (Mus musculus, UniProt P30561); test: AhR agonist luciferase induction, mouse H1L6.1c2 cells; assay type: cell-based; details: 10 μM; for AhR-dependent luciferase induction, normalised to maximal TCDD response: 24 hours, 1 nM TCDD = 100%; for AhR agonist activity (in words): luciferase
Summary of the method: (§1)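 Mouse H1L6.1c2 (from Hepa1c1c7) and human HG2L6.1c3 (from HepG2) hepatoma lines stably carry firefly luciferase under four DREs upstream of the MMTV promoter. Cells were exposed for 24 h at 37°C to test compound (10 mM DMSO stock) in 0.1% DMSO, TCDD (mouse 1 nM, human 10 nM) or vehicle. Cells were PBS-washed and lysed, and luminescence was read. DMSO background was subtracted and values normalised to TCDD = 100%. S.D., n = 3.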

AhR [11] = molecular target: T2, AhR; assay type: cell-based; details: rat H4IIE cells; for antagonistic effect (in words): 10 μM Chr-13 or 1 μM Chr-19 with TCDD, qRT-PCR
AhR [12] = molecular target: T1, AhR; test: AhR agonist luciferase induction, human HG2L6.1c3 cells; assay type: cell-based; details: 10 μM
Summary of the method: as §1

AhR [13] = molecular target: T1, AhR
AhR [14] = molecular target: T2, AhR

Chain of AhR (Mus musculus, UniProt P30561) (P30561 10-805 limits assumed): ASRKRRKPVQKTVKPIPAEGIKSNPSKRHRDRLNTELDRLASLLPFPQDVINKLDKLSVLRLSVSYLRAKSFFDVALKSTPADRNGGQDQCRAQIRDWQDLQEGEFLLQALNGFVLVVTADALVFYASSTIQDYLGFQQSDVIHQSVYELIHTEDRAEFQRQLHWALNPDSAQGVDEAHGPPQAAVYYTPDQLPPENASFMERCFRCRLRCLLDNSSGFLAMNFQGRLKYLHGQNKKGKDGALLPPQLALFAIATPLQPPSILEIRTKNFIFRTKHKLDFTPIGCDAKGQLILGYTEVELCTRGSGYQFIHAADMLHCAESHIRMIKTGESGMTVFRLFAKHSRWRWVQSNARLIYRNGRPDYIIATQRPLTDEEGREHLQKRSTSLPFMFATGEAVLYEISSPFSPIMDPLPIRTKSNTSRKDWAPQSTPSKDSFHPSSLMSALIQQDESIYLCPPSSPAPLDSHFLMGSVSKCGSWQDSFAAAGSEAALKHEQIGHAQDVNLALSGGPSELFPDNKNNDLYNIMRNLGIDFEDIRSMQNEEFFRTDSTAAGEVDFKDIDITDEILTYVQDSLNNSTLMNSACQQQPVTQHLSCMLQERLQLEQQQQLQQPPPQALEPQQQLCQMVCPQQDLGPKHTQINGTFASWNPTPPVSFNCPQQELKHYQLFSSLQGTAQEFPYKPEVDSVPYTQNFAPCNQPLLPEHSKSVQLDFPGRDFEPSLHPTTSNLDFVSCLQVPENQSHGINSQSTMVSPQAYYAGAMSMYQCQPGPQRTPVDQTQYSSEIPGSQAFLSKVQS
Chain of AhR (Mus musculus, UniProt P30561) (P11499 whole entry partner): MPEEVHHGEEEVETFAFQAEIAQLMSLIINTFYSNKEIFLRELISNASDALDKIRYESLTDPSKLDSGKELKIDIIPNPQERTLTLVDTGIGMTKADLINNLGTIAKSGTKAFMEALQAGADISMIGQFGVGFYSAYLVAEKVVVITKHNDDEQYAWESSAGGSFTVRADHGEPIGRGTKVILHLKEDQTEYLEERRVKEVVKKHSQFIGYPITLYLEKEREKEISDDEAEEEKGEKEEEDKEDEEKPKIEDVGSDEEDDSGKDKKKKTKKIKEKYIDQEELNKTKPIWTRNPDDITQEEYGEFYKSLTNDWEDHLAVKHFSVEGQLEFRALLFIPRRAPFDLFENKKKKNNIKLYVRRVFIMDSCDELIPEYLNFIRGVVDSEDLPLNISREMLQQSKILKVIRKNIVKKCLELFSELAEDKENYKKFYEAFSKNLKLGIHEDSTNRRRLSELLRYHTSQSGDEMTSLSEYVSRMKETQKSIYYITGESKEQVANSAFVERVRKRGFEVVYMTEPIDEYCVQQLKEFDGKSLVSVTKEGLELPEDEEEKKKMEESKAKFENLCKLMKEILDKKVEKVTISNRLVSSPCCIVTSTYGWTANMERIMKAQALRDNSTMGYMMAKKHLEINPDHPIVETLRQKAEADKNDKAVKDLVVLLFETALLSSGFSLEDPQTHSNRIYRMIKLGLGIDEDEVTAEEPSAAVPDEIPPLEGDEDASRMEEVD
Chain of AhR (Mus musculus, UniProt P30561) (O08915 whole entry partner): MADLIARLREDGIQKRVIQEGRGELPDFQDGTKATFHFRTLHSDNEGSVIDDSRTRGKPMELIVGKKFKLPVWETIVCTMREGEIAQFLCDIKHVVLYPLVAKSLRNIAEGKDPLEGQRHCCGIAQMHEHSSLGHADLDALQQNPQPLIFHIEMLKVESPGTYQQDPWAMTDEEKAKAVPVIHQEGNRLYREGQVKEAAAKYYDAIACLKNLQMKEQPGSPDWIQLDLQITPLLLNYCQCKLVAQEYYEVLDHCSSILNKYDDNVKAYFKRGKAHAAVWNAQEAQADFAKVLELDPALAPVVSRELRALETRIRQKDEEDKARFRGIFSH

AhR antagonist activity (in words) (AhR [1]): antagonised
SMILES: Nc1oc2ccccc2c(=O)c1-c1ccc(Cl)cc1 [Chr-4]

SMILES: O=c1cc(-c2ccccc2)oc2cc(O)cc(O)c12 [chrysin]
AhR antagonistic effect (in words) (AhR [2]): no antagonistic effects | AhR activity (in words) (AhR [3]): partial agonist

SMILES: COc1ccc(-c2coc3cc(O)cc(O)c3c2=O)cc1 [Biochanin A]
less potent than TCDD (AhR [4]): 100 fold

SMILES: Clc1cc2c(cc1Cl)Oc1cc(Cl)c(Cl)cc1O2 [TCDD, 2,3,7,8-tetrachlorodibenzo-p-dioxin, reference compound]
EC50 (AhR [5]): 0.000113 µM | EC50 (AhR [6]): 0.000661 µM | potency lower in human MCF-7 than in rat H4IIE cells (AhR [6]; ratio of CYP1A1 mRNA EC50s, p<0.0001): 6 fold

SMILES: O=c1c(O)c(-c2ccc(O)cc2)oc2cc(O)cc(O)c12 [kaempferol]
AhR activity (in words) (AhR [7]): antagonist

SMILES: O=c1c(O)c(-c2ccccc2)oc2cc(O)cc(O)c12 [galangin]
AhR activity (in words) (AhR [8]): AhR antagonist

EC50 (AhR [5]): 41.5 µM | concentration inducing ~20% of the maximal response of 10 nM TCDD (AhR [5]): 10 µM | concentration inducing ~20% of the maximal response of 10 nM TCDD (AhR [6]; human MCF-7 cells, CYP1A1 mRNA): no response was detected | reduction of the potency of TCDD (AhR [9]; 100 μM Chr-13): 5 fold | antagonistic effect (in words) (AhR [9]; qRT-PCR): weak antagonist | AhR-dependent luciferase induction, normalised to maximal TCDD response (AhR [10]): 50% | AhR-dependent luciferase induction, normalised to maximal TCDD response (AhR [10]; listed as Chr 13): greater than 30% | AhR agonist activity (in words) (AhR [10]): strong agonist | background induction, % of the maximal induction (AhR [11]; 10 μM Chr-13 added to TCDD C/R curve): ~ 25% | antagonistic effect (in words) (AhR [11]): no antagonistic effects
SMILES: COc1ccc2c(=O)c(-c3ccc(Cl)cc3)c(N)oc2c1 [Chr-13, 2-amino-3-(4′-chlorophenyl)-7-methoxychromen-4-one]
AhR antagonist activity (in words) (AhR [1]): antagonised; also recorded: strong antagonist | EC50 (95% Confidence interval) (AhR [6]; human MCF-7 cells, CYP1A1 mRNA, 4 hours, assuming maximal response is reached): could not be obtained; also recorded: No agonistic effect

SMILES: O=c1c(O)c(-c2ccc(O)c(O)c2)oc2cc(O)cc(O)c12 [quercetin, Quercetin]
AhR activity (in words) (AhR [7]): AhR agonist

SMILES: COc1ccc(-c2cc3cc(Cl)ccc3oc2=O)cc1 [Chr-19, 6-Chloro-3-(4′-methoxy)phenylcoumarin]
AhR antagonist activity (in words) (AhR [1]): antagonised; also recorded: antagonist | concentration inducing ~20% of the maximal response of 10 nM TCDD (AhR [5]): 1 µM | concentration inducing ~20% of the maximal response of 10 nM TCDD (AhR [6]; human MCF-7 cells, CYP1A1 mRNA): 10 µM | reduction of the potency of TCDD (AhR [9]; 10 μM Chr-19): 3 fold | antagonistic effect (in words) (AhR [9]; qRT-PCR): weak antagonist | reduction of the response to 10 nM TCDD (AhR [9]; qRT-PCR, 10 μM): 10% | AhR agonist activity (in words) (AhR [12]): induced significant levels; also recorded: weak agonist | EC50 (AhR [13]): 140 µM | EC50 (AhR [14]): 7.7 µM | more potent in rat H4IIE than in human MCF-7 cells (AhR [14]): approximately 20 fold | AhR agonist activity (in words) (AhR [10]): weak agonist | antagonistic effect (in words) (AhR [11]): no shift of the TCDD curve to the right
